Measured values taken from ChEMBL document CHEMBL2346664, “Synthesis, characterization and in vitro anticancer evaluation of novel 1,2,4-triazolin-3-one derivatives” (2013).

Key:
Assay type in all cases: functional
A549 = experiment: Growth inhibition of human A549 cells assessed as cell growth at 10 '-6 M after 48 hrs by sulforhodamine B assay; conditions: A549, 48 h, read-out: Activity
Method in brief: (§1)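 Percent growth at each of the five concentrations of the 48 h continuous-exposure NCI SRB screen. Drug stocks were in DMSO at 400× the top final concentration and diluted in medium with gentamicin. Growth was calculated as [(Ti-Tz)/(C-Tz)]×100 when Ti ≥ Tz, or [(Ti-Tz)/Tz]×100 when Ti < Tz. Tz plates were fixed at drug addition; untreated wells served as control. Absorbance was read at 515 nm.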

TK-10 [1] = experiment: Growth inhibition of human TK10 cells assessed as cell growth at 10 '-6 M after 48 hrs by sulforhodamine B assay; conditions: TK-10, 48 h, read-out: Activity
SK-OV-3 [2] = experiment: Growth inhibition of human SKOV3 cells assessed as cell growth at 10 '-6 M after 48 hrs by sulforhodamine B assay; conditions: SK-OV-3, 48 h, read-out: Activity
OVCAR-8 = experiment: Growth inhibition of human OVCAR8 cells assessed as growth inhibition at 10 uM after 48 hrs by sulforhodamine B assay; conditions: OVCAR-8, 48 h, read-out: GI
KM12 = experiment: Growth inhibition of human KM12 cells after 48 hrs by sulforhodamine B assay; conditions: KM12, 48 h
Method in brief: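 NCI 60-cell-line five-dose screen. Cells were plated at 5,000–40,000/well by doubling time and grown 24 h at 37 °C, 5% CO2. Time-zero plates were TCA-fixed. Drug from DMSO stock was tested at 0.01, 0.1, 1, 10 and 100 µM final for 48 h continuous exposure. Read-out was SRB at 515 nm. GI50 is the concentration giving 50% reduction in net protein increase versus untreated control.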

SK-OV-3 [3] = experiment: Growth inhibition of human SKOV3 cells after 48 hrs by sulforhodamine B assay; conditions: SK-OV-3, 48 h
SK-MEL-28 [4] = experiment: Growth inhibition of human SK-MEL-28 cells assessed as cell growth at 10 '-5 M after 48 hrs by sulforhodamine B assay; conditions: SK-MEL-28, 48 h, read-out: Activity
NCI-H522 = experiment: Growth inhibition of human NCI-H522 cells after 48 hrs by sulforhodamine B assay; conditions: NCI-H522, 48 h
LOX IMVI = experiment: Growth inhibition of human LOXIMVI cells assessed as cell growth at 10 '-7 M after 48 hrs by sulforhodamine B assay; conditions: read-out: Activity
TK-10 [5] = experiment: Growth inhibition of human TK10 cells assessed as growth inhibition at 10 uM after 48 hrs by sulforhodamine B assay; conditions: TK-10, 48 h, read-out: GI
[6] = Growth inhibition of human Hs 578T cells assessed as cell growth at 10 '-8 M after 48 hrs by sulforhodamine B assay; conditions: read-out: Activity
SW-620 = experiment: Growth inhibition of human SW620 cells assessed as cell growth at 10 '-5 M after 48 hrs by sulforhodamine B assay; conditions: SW-620, 48 h, read-out: Activity
IGROV-1 = experiment: Growth inhibition of human IGROV1 cells assessed as growth inhibition at 10 uM after 48 hrs by sulforhodamine B assay; conditions: IGROV-1, 48 h, read-out: GI
SNB-19 = experiment: Growth inhibition of human SNB19 cells assessed as cell growth at 10 '-8 M after 48 hrs by sulforhodamine B assay; conditions: SNB-19, 48 h, read-out: Activity
SNB-75 = experiment: Growth inhibition of human SNB75 cells assessed as cell growth at 10 '-5 M after 48 hrs by sulforhodamine B assay; conditions: SNB-75, 48 h, read-out: Activity
[7] = Growth inhibition of human HCC2998 cells assessed as cell growth at 10 '-7 M after 48 hrs by sulforhodamine B assay; conditions: HCC 2998, 48 h, read-out: Activity
DU-145 = experiment: Growth inhibition of human DU145 cells assessed as growth inhibition at 10 uM after 48 hrs by sulforhodamine B assay; conditions: DU-145, 48 h, read-out: GI
SR [8] = experiment: Growth inhibition of human SR cells assessed as growth inhibition at 10 uM after 48 hrs by sulforhodamine B assay; conditions: read-out: GI
SK-MEL-28 [9] = experiment: Growth inhibition of human SK-MEL-28 cells after 48 hrs by sulforhodamine B assay; conditions: SK-MEL-28, 48 h
HT-29 = experiment: Growth inhibition of human HT-29 cells assessed as cell growth at 10 '-7 M after 48 hrs by sulforhodamine B assay; conditions: HT-29, 48 h, read-out: Activity
CAKI-1 = experiment: Growth inhibition of human CAKI-1 cells assessed as cell growth at 10 '-6 M after 48 hrs by sulforhodamine B assay; conditions: CAKI-1, 48 h, read-out: Activity; method in brief: as §1
[10] = Growth inhibition of human Hs 578T cells assessed as cell growth at 10 '-4 M after 48 hrs by sulforhodamine B assay; conditions: read-out: Activity
T47D = experiment: Growth inhibition of human T47D cells assessed as cell growth at 10 '-5 M after 48 hrs by sulforhodamine B assay; conditions: read-out: Activity
RPMI-8226 = experiment: Growth inhibition of human RPMI8226 cells assessed as growth inhibition at 10 uM after 48 hrs by sulforhodamine B assay; conditions: RPMI-8226, 48 h, read-out: GI
MOLT-4 = experiment: Growth inhibition of human MOLT4 cells assessed as cell growth at 10 '-7 M after 48 hrs by sulforhodamine B assay; conditions: MOLT-4, 48 h, read-out: Activity
SF-295 = experiment: Growth inhibition of human SF295 cells assessed as cell growth at 10 '-8 M after 48 hrs by sulforhodamine B assay; conditions: SF-295, 48 h, read-out: Activity
SR [11] = experiment: Growth inhibition of human SR cells assessed as cell growth at 10 '-6 M after 48 hrs by sulforhodamine B assay; conditions: read-out: Activity
A498 = experiment: Growth inhibition of human A498 cells after 48 hrs by sulforhodamine B assay; conditions: A498, 48 h
Method in brief: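 NCI 60-cell-line five-dose screen at 0.01, 0.1, 1, 10 and 100 µM final. Cells were plated at 5,000–40,000/well and grown 24 h at 37 °C, 5% CO2, then exposed to drug continuously for 48 h. Adherent cells were fixed with cold TCA (10% final) and stained with SRB; absorbance read at 515 nm. GI50 is the concentration where [(Ti-Tz)/(C-Tz)]×100 = 50, with Tz plates fixed at drug addition.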

MDA-MB-468 = experiment: Growth inhibition of human MDA-MB-468 cells assessed as cell growth at 10 '-7 M after 48 hrs by sulforhodamine B assay; conditions: MDA-MB-468, 48 h, read-out: Activity
[12] = read-out: LD50 (the source's name)

## Cc1cc(=O)oc2cc(OCCn3c(C)nn(-c4ccc(Cl)cc4)c3=O)ccc12
A549
  growth at 1 µM: 96%
TK-10 [1]
  growth at 1 µM: 114%
SK-OV-3 [2]
  growth at 1 µM: 88%
OVCAR-8
  inhibition of growth at 10 µM: 82.3%
KM12
  GI50: 1.66 µM
  TGI: > 1 µM
KM12; [12]
  CC50: > 1 µM
SK-OV-3 [3]
  GI50: 3.36 µM
  TGI: 4.88 µM
SK-OV-3 [3]; [12]
  CC50: > 1 µM
SK-MEL-28 [4]
  growth at 10 µM: 33%
NCI-H522
  GI50: 3.85 µM
  TGI: 3.82 µM
NCI-H522; [12]
  CC50: > 1 µM
LOX IMVI
  growth at 0.1 µM: 88%
TK-10 [5]
  inhibition of growth at 10 µM: 40.4%
[6]
  growth at 0.01 µM: 88%
SW-620
  growth at 10 µM: 16%
IGROV-1
  inhibition of growth at 10 µM: 40.3%
SNB-19
  growth at 0.01 µM: 92%
SNB-75
  growth at 10 µM: 5%
[7]
  growth at 0.1 µM: 91%
DU-145
  inhibition of growth at 10 µM: 78.4%
SR [8]
  inhibition of growth at 10 µM: 78.8%
SK-MEL-28 [9]
  GI50: 3.13 µM
  TGI: > 1 µM
SK-MEL-28 [9]; [12]
  CC50: > 1 µM
HT-29
  growth at 0.1 µM: 106%
CAKI-1
  growth at 1 µM: 68%
[10]
  growth at 100 µM: 7%
T47D
  growth at 10 µM: 45%
RPMI-8226
  inhibition of growth at 10 µM: 69%
MOLT-4
  growth at 0.1 µM: 109%
SF-295
  growth at 0.01 µM: 94%
SR [11]
  growth at 1 µM: 29%
A498
  GI50: 1.13 µM
  TGI: 3.19 µM
A498; [12]
  CC50: > 1 µM
MDA-MB-468
  growth at 0.1 µM: 90%
